In ChEMBL document CHEMBL3414568, “Synthesis and antiproliferative activity of 3-(2-chloroethyl)-5-methyl-6-phenyl-8-(trifluoromethyl)-5,6-dihydropyrazolo[3,4-f][1,2,3,5]tetrazepin-4-(3H)-one” (Eur J Med Chem, 2015):

What was measured:
[1] = tested on: K562; test: Cell cycle arrest in human K562 cells expressing Bcr-Abl assessed as accumulation at subG0-G1 phase at 30 uM after 48 hrs by propidium iodide staining-based flow cytometry (reference value: 3.21 +/- 0.4%); type: functional
In short: (§1)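 K562 cells cultured with or without 30 µM compound for 24 h and 48 h. Cells washed once in ice-cold PBS, resuspended at 10⁶/mL in hypotonic propidium iodide solution with nonidet P-40 0.03% (v/v) in 0.1% sodium citrate, 30 min incubation, flow cytometry single-parameter DNA histograms. G0-G1/S/G2-M % calculated on cycling cells only; subG0-G1 % on total cell number.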

[2] = tested on: K562; test: Induction of apoptosis in human K562 cells expressing Bcr-Abl after 48 hrs by acridine orange/ethidium bromide staining-based fluorescence microscopic analysis; type: functional, cell-based; details: K562, 48 h
In short: (§2)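 After 48 h exposure to various concentrations, 2 × 10⁵ cells centrifuged (300 × g) and resuspended in acridine orange/ethidium bromide dye mixture. Examined under oil immersion, 100× objective, by fluorescence microscopy. Live cells take up acridine orange (green) and exclude ethidium bromide (red); apoptotic and necrotic cells scored morphologically.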

[3] = Induction of apoptosis in human HL60R cells expressing p-glycoprotein after 48 hrs by acridine orange/ethidium bromide staining-based fluorescence microscopic analysis; type: functional, cell-based; in short: as §2
[4] = tested on: HL-60; test: Induction of apoptosis in human HL60 cells after 48 hrs by acridine orange/ethidium bromide staining-based fluorescence microscopic analysis; type: functional, cell-based; details: HL-60, 48 h; in short: as §2
[5] = tested on: K562; test: Cell cycle arrest in human K562 cells expressing Bcr-Abl assessed as accumulation at subG0-G1 phase at 30 uM after 24 hrs by propidium iodide staining-based flow cytometry (reference value: 3.21 +/- 0.4%); type: functional; in short: as §1
[6] = tested on: K562; test: Cell cycle arrest in human K562 cells expressing Bcr-Abl assessed as accumulation at G0-G1 phase at 30 uM after 24 hrs by propidium iodide staining-based flow cytometry (reference value: 44.65 +/- 6.8%); type: functional; in short: as §1
[7] = tested on: K562; test: Cell cycle arrest in human K562 cells expressing Bcr-Abl assessed as accumulation at G2-M phase at 30 uM after 24 hrs by propidium iodide staining-based flow cytometry (reference value: 12.16 +/- 2.2%); type: functional; in short: as §1
[8] = Cytotoxicity against human HL60 cells assessed as growth inhibition after 48 hrs by trypan blue staining-based hemocytometric analysis; type: functional; details: HL-60, 48 h
In short: (§3)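 2 × 10⁵ cells per well in 1 mL complete medium treated with various concentrations from freshly prepared DMSO solution (DMSO ≤0.3% v/v final). After 48 h, trypan blue staining and hemocytometer counting of viable cells, expressed as percentage of control proliferation.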

[9] = tested on: K562; test: Cell cycle arrest in human K562 cells expressing Bcr-Abl assessed as accumulation at S phase at 30 uM after 24 hrs by propidium iodide staining-based flow cytometry (reference value: 43.19 +/- 7%); type: functional; in short: as §1
[10] = tested on: K562; test: Cell cycle arrest in human K562 cells expressing Bcr-Abl assessed as accumulation at S phase at 30 uM after 48 hrs by propidium iodide staining-based flow cytometry (reference value: 43.19 +/- 7%); type: functional; in short: as §1
[11] = Cytotoxicity against human HL60R cells expressing p-glycoprotein assessed as growth inhibition after 48 hrs by trypan blue staining-based hemocytometric analysis; type: functional; in short: as §3
[12] = tested on: HepG2; test: Cytotoxicity against human HepG2 cells assessed as growth inhibition after 48 hrs by trypan blue staining-based hemocytometric analysis; type: functional; details: HepG2, 48 h; in short: as §3
[13] = tested on: HepG2; test: Induction of apoptosis in human HepG2 cells after 48 hrs by acridine orange/ethidium bromide staining-based fluorescence microscopic analysis; type: functional, cell-based; details: HepG2, 48 h; in short: as §2
[14] = tested on: K562; test: Cytotoxicity against human K562 cells expressing Bcr-Abl assessed as growth inhibition after 48 hrs by trypan blue staining-based hemocytometric analysis; type: functional; details: K562, 48 h; in short: as §3
[15] = tested on: K562; test: Cell cycle arrest in human K562 cells expressing Bcr-Abl assessed as accumulation at G0-G1 phase at 30 uM after 48 hrs by propidium iodide staining-based flow cytometry (reference value: 44.65 +/- 6.8%); type: functional; in short: as §1
[16] = tested on: K562; test: Cell cycle arrest in human K562 cells expressing Bcr-Abl assessed as accumulation at G2-M phase at 30 uM after 48 hrs by propidium iodide staining-based flow cytometry (reference value: 12.16 +/- 2.2%); type: functional; in short: as §1
[17] = tested on: WiDr; test: Cytotoxicity against human WiDr cells overexpressing MGMT after 48 hrs by trypan blue staining-based hemocytometric analysis; type: functional, cell-based; in short: as §3

| SMILES | AC50 [3] | GI50 [8] | GI50 [11] | GI50 [14] | IC50 [17] | further results |
| --- | --- | --- | --- | --- | --- | --- |
| CN1C(=O)N(CCCl)N=Nc2c(C(F)(F)F)nn(-c3ccccc3)c21 | 22 µM | 9 µM | 14 µM | 18 µM | 2.3 µM | Activity [1]: 38.35%; AC50 [2]: 37 µM; AC50 [4]: 19 µM; Activity [5]: 15%; Activity [6]: 43.96%; Activity [7]: 12.45%; Activity [9]: 43.59%; Activity [10]: 44.24%; GI50 [12]: 26 µM; AC50 [13]: 43 µM; Activity [15]: 40.97%; Activity [16]: 14.79% |
| CN1N=Nc2c(C(F)(F)F)nn(-c3ccccc3)c2N(C)C1=O | 38 µM | 21 µM | 30 µM | 40 µM | – | – |
| COc1cccc2c1C(=O)c1c(O)c3c(c(O)c1C2=O)C[C@@](O)(C(C)=O)C[C@@H]3O[C@H]1C[C@H](N)[C@H](O)[C@H](C)O1 [DAUNORUBICIN] | – | 0.1 µM | 38 µM | – | – | – |
| COc1cc([C@@H]2c3cc4c(cc3[C@@H](O[C@@H]3O[C@@H]5CO[C@@H](C)O[C@H]5[C@H](O)[C@H]3O)[C@H]3COC(=O)[C@H]23)OCO4)cc(OC)c1O [ETOPOSIDE] | – | 0.4 µM | > 400 µM | – | – | – |
| Cn1nnc2c(C(N)=O)ncn2c1=O [TEMOZOLOMIDE] | – | – | – | – | 1720 µM | – |
